Series [1] deals with Rattus norvegicus. Description: Hypolipidemic activity in Wistar rat assessed as reduction in plasma cholesterol level at 422 umol/kg/day administered through diet for 4 days. The format is functional. Conditions: 96 h. In short, it runs like this: (§1)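 Young male Wistar rats, 170-190 g initial weight, groups of six, given compound mixed thoroughly into Purina Lab Chow ad libitum for 4 or 10 days as stated. Daily dose calculated from food consumption and body weight. Bled by cardiac puncture at end of treatment; plasma cholesterol measured by automated procedure. Expressed as percent reduction versus simultaneous untreated control group; Student's t test.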

For series [2], the system named is Rattus norvegicus. Description: Hypolipidemic activity in Wistar rat assessed as reduction in plasma triglyceride level at 422 umol/kg/day administered through diet for 4 days. Conditions: 96 h. The format is functional.
In series [3] the test system is Rattus norvegicus. Description: Increase in cholesterol level in Wistar rat liver at 422 umol/kg/day administered through diet for 4 days. The format is ADME, organism-based. Particulars: in vivo, po, 96 h.
The test system of series [4] is Rattus norvegicus. The experiment in a line: Increase in liver weight in Wistar rat at 422 umol/kg/day administered through diet for 4 days. The format is ADME, organism-based. Particulars: in vivo, po, 96 h.
Series [5] concerns Rattus norvegicus. Description: Hypolipidemic activity in Wistar rat assessed as reduction in plasma triglyceride level at 462 umol/kg/day administered through diet for 10 days. The format is functional. Particulars: 240 h.
In series [6] the test system is Rattus norvegicus. The experiment in a line: Hypolipidemic activity in Wistar rat assessed as reduction in plasma triglyceride level at 453 umol/kg/day administered through diet for 4 days. The format is functional. Conditions: 96 h.
For series [7], the system named is Rattus norvegicus. Description: Hypolipidemic activity in Wistar rat assessed as reduction in plasma cholesterol level at 462 umol/kg/day administered through diet for 10 days. The format is functional. Conditions: 240 h. In short, it runs like this: as §1
For series [8], the system named is Rattus norvegicus. Description: Hypolipidemic activity in Wistar rat assessed as reduction in plasma cholesterol level at 453 umol/kg/day administered through diet for 4 days. The format is functional. Particulars: 96 h. In short, it runs like this: as §1
Series [9] relates to Rattus norvegicus. The experiment in a line: Increase in cholesterol level in Wistar rat liver at 462 umol/kg/day administered through diet for 10 days. The format is ADME, organism-based. Particulars: in vivo, po, 240 h.
For series [10], the system named is Rattus norvegicus. Description: Increase in liver weight in Wistar rat at 462 umol/kg/day administered through diet for 10 days. The format is ADME, organism-based. Conditions: in vivo, po, 240 h.
For series [11], the system named is Rattus norvegicus. The experiment in a line: Increase in liver weight in Wistar rat at 453 umol/kg/day administered through diet for 4 days. The format is ADME, organism-based. Conditions: in vivo, po, 96 h.
In series [12] the test system is Rattus norvegicus. The experiment in a line: Hypolipidemic activity in Wistar rat assessed as reduction in plasma triglyceride level at 439 umol/kg/day administered through diet for 10 days. The format is functional. Particulars: 240 h. In short, it runs like this:
(§2)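 Young male Wistar rats (initial weight 170-190 g), groups of six, fed compound mixed into Purina Lab Chow ad libitum for 4 or 10 days; daily dose calculated from food consumption and body weight. Bled by cardiac puncture; plasma cholesterol and triglycerides by automated procedures; percent reduction versus simultaneous untreated controls, Student's t test.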

Series [13] concerns Rattus norvegicus. Description: Hypolipidemic activity in Wistar rat assessed as reduction in plasma cholesterol level at 439 umol/kg/day administered through diet for 10 days. The format is functional. Conditions: 240 h. In short, it runs like this:
as §1

Series [14] has as its system Rattus norvegicus. The experiment in a line: Hypolipidemic activity in Wistar rat assessed as reduction in plasma triglyceride level at 461 umol/kg/day administered through diet for 4 days. The format is functional. Conditions: 96 h.
Series [15] relates to Rattus norvegicus. The experiment in a line: Hypolipidemic activity in Wistar rat assessed as reduction in plasma triglyceride level at 392 umol/kg/day administered through diet for 10 days. The format is functional. Particulars: 240 h. In short, it runs like this:
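Young male Wistar rats (170-190 g initial weight), groups of six, fed test compound mixed into Purina Lab Chow ad libitum; daily dose calculated from food consumption and body weight. Bled by cardiac puncture at end of treatment; plasma triglycerides measured by automated procedure. Results given as percent reduction versus a simultaneous untreated control group, with significance by Student's t test.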

In series [16] the test system is Rattus norvegicus. The experiment in a line: Hypolipidemic activity in Wistar rat assessed as reduction in plasma cholesterol level at 461 umol/kg/day administered through diet for 4 days. Conditions: 96 h. The format is functional. In short, it runs like this:
as §1

For series [17], the system named is Rattus norvegicus. Description: Hypolipidemic activity in Wistar rat assessed as reduction in plasma cholesterol level at 392 umol/kg/day administered through diet for 10 days. The format is functional. Particulars: 240 h. In short, it runs like this:
(§3)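 Young male Wistar rats, 170-190 g at start, in groups of six, given compound mixed into Purina Lab Chow ad libitum for 4 or 10 days as stated. Daily dose was calculated from food consumption and body weight. Plasma was taken by cardiac puncture at the end and cholesterol measured by automated procedure. Results are % reduction versus a concurrent untreated control group, with Student's t test.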

The test system of series [18] is Rattus norvegicus. The experiment in a line: Increase in liver weight in Wistar rat at 439 umol/kg/day administered through diet for 10 days. The format is ADME, organism-based. Particulars: in vivo, po, 240 h. In short, it runs like this: (§4)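 Male Wistar rats (170-190 g initial), groups of six, dosed via diet ad libitum for 4 or 10 days, daily dose from food consumption. Liver wet weight measured, expressed as g/100 g final body weight, compared with untreated controls run simultaneously.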

Series [19] has as its system Rattus norvegicus. The experiment in a line: Increase in cholesterol level in Wistar rat liver at 461 umol/kg/day administered through diet for 4 days. The format is ADME, organism-based. Particulars: in vivo, po, 96 h.
For series [20], the system named is Rattus norvegicus. The experiment in a line: Increase in cholesterol level in Wistar rat liver at 392 umol/kg/day administered through diet for 10 days. The format is ADME, organism-based. Particulars: in vivo, po, 240 h.
For series [21], the system named is Rattus norvegicus. Description: Increase in cholesterol level in Wistar rat liver at 439 umol/kg/day administered through diet for 10 days. The format is ADME, organism-based. Particulars: in vivo, po, 240 h.
Series [22] concerns Rattus norvegicus. The experiment in a line: Increase in liver weight in Wistar rat at 461 umol/kg/day administered through diet for 4 days. Conditions: in vivo, po, 96 h. The format is ADME, organism-based.
For series [23], the system named is Rattus norvegicus. The experiment in a line: Increase in liver weight in Wistar rat at 392 umol/kg/day administered through diet for 10 days. The format is ADME, organism-based. Conditions: in vivo, po, 240 h.
Series [24] relates to Rattus norvegicus. Description: Hypolipidemic activity in Wistar rat assessed as reduction in plasma cholesterol level at 533 umol/kg/day administered through diet for 4 days. The format is functional. Particulars: 96 h. In short, it runs like this:
as §1

Series [25] deals with Rattus norvegicus. The experiment in a line: Hypolipidemic activity in Wistar rat assessed as reduction in plasma triglyceride level at 533 umol/kg/day administered through diet for 4 days. Conditions: 96 h. The format is functional.
Series [26] relates to Rattus norvegicus. Description: Increase in cholesterol level in Wistar rat liver at 533 umol/kg/day administered through diet for 4 days. The format is ADME, organism-based. Particulars: in vivo, po, 96 h.
Series [27] relates to Rattus norvegicus. Description: Increase in liver weight in Wistar rat at 533 umol/kg/day administered through diet for 4 days. The format is ADME, organism-based. Conditions: in vivo, po, 96 h.
The subject of series [28] is Rattus norvegicus. Description: Hypolipidemic activity in Wistar rat assessed as reduction in plasma cholesterol level at 439 umol/kg/day administered through diet for 4 days. The format is functional. Particulars: 96 h. In short, it runs like this: as §1
For series [29], the system named is Rattus norvegicus. Description: Hypolipidemic activity in Wistar rat assessed as reduction in plasma cholesterol level at 419 umol/kg/day administered through diet for 10 days. The format is functional. Conditions: 240 h. In short, it runs like this: as §1
For series [30], the system named is Rattus norvegicus. Description: Hypolipidemic activity in Wistar rat assessed as reduction in plasma cholesterol level at 417 umol/kg/day administered through diet for 10 days. The format is functional. Conditions: 240 h. In short, it runs like this:
as §3

Series [31] concerns Rattus norvegicus. The experiment in a line: Hypolipidemic activity in Wistar rat assessed as reduction in plasma triglyceride level at 439 umol/kg/day administered through diet for 4 days. The format is functional. Conditions: 96 h. In short, it runs like this:
as §2

Series [32] concerns Rattus norvegicus. Description: Hypolipidemic activity in Wistar rat assessed as reduction in plasma triglyceride level at 419 umol/kg/day administered through diet for 10 days. The format is functional. Conditions: 240 h. In short, it runs like this:
as §2

Series [33] deals with Rattus norvegicus. The experiment in a line: Hypolipidemic activity in Wistar rat assessed as reduction in plasma triglyceride level at 417 umol/kg/day administered through diet for 10 days. The format is functional. Conditions: 240 h.
Series [34] has as its system Rattus norvegicus. Description: Increase in cholesterol level in Wistar rat liver at 439 umol/kg/day administered through diet for 4 days. The format is ADME, organism-based. Particulars: in vivo, po, 96 h.
The subject of series [35] is Rattus norvegicus. Description: Increase in cholesterol level in Wistar rat liver at 419 umol/kg/day administered through diet for 10 days. The format is ADME, organism-based. Particulars: in vivo, po, 240 h. In short, it runs like this: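 Male Wistar rats (170-190 g), six per group, given compound by admixture to lab chow ad libitum for 4 or 10 days, dose derived from food intake. Liver cholesterol determined by automated procedure, expressed as mg/g wet tissue, compared with an untreated control group by Student's t test.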

Series [36] has as its system Rattus norvegicus. Description: Increase in cholesterol level in Wistar rat liver at 417 umol/kg/day administered through diet for 10 days. The format is ADME, organism-based. Conditions: in vivo, po, 240 h.
Series [37] has as its system Rattus norvegicus. The experiment in a line: Increase in liver weight in Wistar rat at 439 umol/kg/day administered through diet for 4 days. The format is ADME, organism-based. Particulars: in vivo, po, 96 h. In short, it runs like this:
as §4

Series [38] concerns Rattus norvegicus. The experiment in a line: Increase in liver weight in Wistar rat at 419 umol/kg/day administered through diet for 10 days. The format is ADME, organism-based. Conditions: in vivo, po, 240 h. In short, it runs like this:
as §4

Series [39] concerns Rattus norvegicus. The experiment in a line: Increase in liver weight in Wistar rat at 417 umol/kg/day administered through diet for 10 days. The format is ADME, organism-based. Particulars: in vivo, po, 240 h.

Consider `CCCCCCCCCCCCCCCCOc1ccc(C(=O)OCC)cc1`, for which the inhibition in vivo at 422 µmol/kg with Rattus norvegicus [1] came out at 8%; with Rattus norvegicus [2], 29%. The figures for the Activity in the series on Rattus norvegicus [3] and in the series on Rattus norvegicus [4] were 9% and 11%, respectively.

With `CCCCCCCCCCCCCCOc1cccc(C(=O)OC)c1`, the values for the inhibition in vivo at 462 µmol/kg with Rattus norvegicus [5] and in the series on Rattus norvegicus [7] were 59% and 24%, respectively. The figures for the inhibition in vivo at 453 µmol/kg in the series with Rattus norvegicus [6] and with Rattus norvegicus [8] were 51% and 0%, respectively. Further, the Activity was found to be 12% in the series on Rattus norvegicus [9], 0% in the series with Rattus norvegicus [10] and 0% in the series with Rattus norvegicus [11].

As for `CCCCCCCCCCCCCCOc1ccc(C(=O)OCC)cc1`, the figures for the inhibition in vivo at 439 µmol/kg in the series with Rattus norvegicus [12] and in the series on Rattus norvegicus [13] were 54% and 24%, respectively. Further, the inhibition in vivo at 461 µmol/kg in the series with Rattus norvegicus [14] is 42%; in the series on Rattus norvegicus [16] it was 23%. Besides, the results for the inhibition in vivo at 392 µmol/kg in the series with Rattus norvegicus [15] and in the series with Rattus norvegicus [17] were 61% and 33%, respectively. Moreover, the Activity is 10% in the series with Rattus norvegicus [18]; 20% in the series with Rattus norvegicus [19]; 0% with Rattus norvegicus [20]; 3% with Rattus norvegicus [21]; 16% with Rattus norvegicus [22]; 2% with Rattus norvegicus [23].

Regarding `CCCCCCCCCCCCOc1ccc(C(=O)O)o1`, the inhibition in vivo at 533 µmol/kg in the series on Rattus norvegicus [24] was 38%; with Rattus norvegicus [25], 79%. The Activity was found to be 0% in the series with Rattus norvegicus [26] and 22% in the series with Rattus norvegicus [27].

In the case of `CCCCCCCCCCCCCCCOc1ccc(C(=O)OC)cc1`, the inhibition in vivo at 439 µmol/kg in the series with Rattus norvegicus [28] worked out at 19%; in the series with Rattus norvegicus [31] it was 46%. The inhibition in vivo at 419 µmol/kg is 20% with Rattus norvegicus [29] and 57% with Rattus norvegicus [32]. The results for the inhibition in vivo at 417 µmol/kg with Rattus norvegicus [30] and in the series with Rattus norvegicus [33] were 37% and 73%, respectively. Further, the Activity is on record as 9% with Rattus norvegicus [34]; 2% with Rattus norvegicus [35]; 9% in the series with Rattus norvegicus [36]; 7% with Rattus norvegicus [37]; 15% in the series on Rattus norvegicus [38]; 0% in the series on Rattus norvegicus [39].

The inhibition in vivo is the share of the control response that was lost under treatment.

The record behind these values is ChEMBL document CHEMBL3272012, “5-(Tetradecyloxy)-2-furancarboxylic acid and related hypolipidemic fatty acid-like alkyloxyarylcarboxylic acids” (J Med Chem, 1977).
